Rows were chosen to be rich in hits. Some 3% of all compounds tested hit in one or more screens of this group.
SENP6 block – SENP6 protease inhibition; Q9GZR1; Recombinant SENP6 catalytic domain, aminoluciferin luminescence; inhibition, % at 10 µM; actives 1.8% (n = 330,000);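 active means inhibition above about 50% at the single tested dose, limit read from the data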;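 further: plate controls were DMSO wells with enzyme for no effect and DMSO wells lacking enzyme for full effect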
SENP8 block-1 – inhibitors of human SENP8 protease; AID 602440; Q96LD8; actives 0.64% (n = 360,000); inhibition, % at 20 µM; recombinant SENP8, Nedd8 substrate fluorescence; in the data active means inhibition mostly above about 40%, no sharp cut-off; inactive means mostly below about 27%
Apaf-1 inh – inhibitors of human Apaf-1 apoptosome. O14727. actives 0.71% (n = 330,000). inhibition, % at 20 µM. reconstituted apoptosome caspase-3 activity, DEVD-Rh110 fluorescence; active means inhibition of at least 40% at 20 µM;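 further: plate controls were DMSO wells for no effect and DEVD-CHO caspase inhibitor wells for full effect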
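Assay system – apoptosome proteins · Medium – Hepes buffer, pH 7.5 · Also added – cytochrome c with DEVD-Rh110 · Timing – 30 min compound preincubation, 50 min activation, room temperature · Detection – Rh110 fluorescence, excitation 480 nm, emission 540 nm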
UBC13 polyUb – blocks human UBC13 polyubiquitin chain formation. P61088. TR-FRET. inhibition, % at 20 µM. actives 0.47% (n = 330,000); in the data active means inhibition above about 45%, passing the limit was not always enough
Target sequence (P61088 whole entry, looked up): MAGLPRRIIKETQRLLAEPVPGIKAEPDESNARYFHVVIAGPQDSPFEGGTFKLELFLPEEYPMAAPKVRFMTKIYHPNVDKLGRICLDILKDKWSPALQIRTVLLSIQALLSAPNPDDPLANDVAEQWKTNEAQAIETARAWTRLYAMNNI
SENP8 block-2 – blocks the human protease SENP8. Q96LD8. purified SENP8, Z-RLRGG-aminoluciferin cleavage, luminescence. AID 2540. inhibition, % at 10 µM. actives 1.2% (n = 330,000); in the data active means inhibition above about 50%
SENP7 block – inhibitors of human SENP7 protease; Q9BQF6; recombinant SENP7, Z-RLRGG-aminoluciferin luminescence, 40 min; inhibition, % at 5 µM; actives 1.5% (n = 330,000); AID 434973;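 active means inhibition above about 50% at the single test dose, limit read from the data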;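 further: plate controls were DMSO with enzyme for no effect and no enzyme buffer wells for full effect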
Target sequence (Q9BQF6 706-1050 limits assumed): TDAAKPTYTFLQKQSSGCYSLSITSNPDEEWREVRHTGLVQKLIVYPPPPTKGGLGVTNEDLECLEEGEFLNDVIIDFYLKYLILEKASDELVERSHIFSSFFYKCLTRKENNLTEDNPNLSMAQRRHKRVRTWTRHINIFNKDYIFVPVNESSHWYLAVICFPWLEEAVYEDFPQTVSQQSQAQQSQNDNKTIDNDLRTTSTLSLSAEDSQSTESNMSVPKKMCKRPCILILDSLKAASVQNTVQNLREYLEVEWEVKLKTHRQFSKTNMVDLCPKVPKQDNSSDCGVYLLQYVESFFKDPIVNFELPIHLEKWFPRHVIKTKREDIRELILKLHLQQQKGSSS
Apaf-1 inh conf – confirmation of Apaf-1 inhibitors | shares compounds with Apaf-1 inh | reconstituted apoptosome, caspase-3 DEVD-Rh110 fluorescence | inhibition, % at 20 µM | actives 25% (n = 1,800);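 active means mean inhibition of at least 40% at 20 µM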;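 further: plate controls were DMSO wells for no effect and DEVD-CHO caspase inhibitor control wells for full effect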
Rh110 interf inh – interferes with Rh110 fluorescence, flagging false Apaf-1 inhibitors; AID 504615; shares compounds with Apaf-1 inh; 1,800 tested, under 10 active; Rh110 fluorescence interference, quenched caspase reaction; activation (fluorescence interference), % at 20 µM;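 active means signal rise of 40% or more at 20 µM, treated as a fluorescence artifact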
Apaf1 inh interf – Apaf-1 inhibitor counter-screen fluorescence artifact; AID 588538; fluorescence interference counterscreen, Apaf-1 assay format; IC50, µM; shares compounds with Apaf-1 inh; 460 tested, under 10 active; call rule not given here
* hit, by the source's call; · = not tested or not shown.

SMILES | SENP6 block | SENP8 block-1 | Apaf-1 inh | UBC13 polyUb | SENP8 block-2 | SENP7 block | Apaf-1 inh conf | Rh110 interf inh | others
O=C(O)CCNc1cc(N2CCN(C(=O)c3ccco3)CC2)c2noc3c2c1C(=O)c1ccccc1-3 | 51* | 70* | 81* | -140 | 36 | 35 | 73* | 1 | Apaf1 inh interf=13*
O=Cc1ccc(C(=O)OCC(=O)Nc2ccc(F)cc2F)cc1 | 2 | 6 | -1 | 0 | 4 | -11 | · | ·
Cc1ccc(N(CC(=O)N/N=C/c2ccc(OC3CSC3)cc2)S(=O)(=O)c2ccccc2)c(C)c1 | 13 | 17 | 63* | -18 | -8 | -11 | 18 | 0
COc1ccc(CC(=O)N2CCCC2)c(OC)c1 | -1 | 6 | 3 | -3 | 0 | 9 | · | ·
Cc1cc(C)nc(-n2nc(C)cc2NC(=O)CN2CCc3ccccc3C2)n1 | 37 | 32 | 54* | -8 | 7 | -5 | 15 | -2
CCC(=O)N1CCN(c2ccc(NC(=O)c3ccc([N+](=O)[O-])o3)cc2Cl)CC1 | · | 26 | · | · | · | · | · | ·
O=S(=O)(O)c1nnc2sc3ccccc3n12 | -1 | 10 | 3 | 2 | 4 | -1 | · | ·
COc1ccc(OC)c(C2=NOC(C(=O)Nc3ccc4c(c3)OCCO4)C2)c1 (centres undefined) | 9 | -156 | 42* | 5 | 6 | 3 | 5 | 1
Cc1cc(SCC2=NNC(=O)C2)c(Cl)cc1Cl | 3 | 13 | 47* | -7 | 0 | -14 | 33 | -1
Cc1ccccc1OCCC(=O)N1CCN(S(=O)(=O)c2ccc(Br)cc2)CC1 | -16 | 16 | 27 | 1 | -1 | -3 | · | ·
CC(C)OCCCNC(=O)c1cc2c(=O)n(C)c3ccccc3c2n1C | 5 | -38 | 4 | -4 | -3 | -9 | · | ·
O=C(/C=C/c1ccc([N+](=O)[O-])cc1)c1cccs1 | -11 | 20 | -9 | -1 | -7 | -7 | · | ·
COC(=O)c1c(N)n(CCCN2CCOCC2)c2nc3ccccc3nc12 | 7 | -322 | -72 | -2 | 2 | 7 | · | ·
COc1ccccc1C(=O)Nc1nnc(-c2ccccc2)s1 | 4 | -121 | 4 | 8 | -11 | -7 | · | ·
O=C(c1ccc(Cl)c(S(=O)(=O)N2CCCCCC2)c1)N1CCCC(C(F)(F)F)C1 (centres undefined) | -8 | 4 | 60* | 12 | -11 | -8 | 34 | -1
COn1c2c(c3c4nonc4ccc31)CCCC2 | 38 | -263 | 47* | -13 | 2 | 1 | 52* | 10
CCCCNC(=O)C(C)N(CCN(C)C)C(=O)CCCN1C(=O)NC(c2ccc([N+](=O)[O-])cc2)C(C(=O)OCc2ccccc2)=C1C (centres undefined) | · | 18 | 45* | · | · | 3 | 14 | 8
Cc1ccc(C(=O)NCC(=O)N2CCCCCCC2)cc1 | -7 | 1 | 61* | 21 | -6 | 21 | 38 | 5
COc1ccc(C(=O)/C=C/C(=O)N(CC(=O)NC2CCCCC2)CC2CCCO2)c(O)c1 (centres undefined) | -2 | -13 | 49* | 9 | 5 | -1 | 10 | 8
CCCCC[C@H](C)N1C[C@@H](COCc2ccccc2)Oc2cc(N3CCC[C@H]3CO)ccc2S1(=O)=O | · | 11 | · | · | · | · | · | ·
CCc1ccc(N2C(=O)C(Cl)=C(Nc3ccc(C(=O)N4CCCC4)cc3)C2=O)cc1 | 5 | 26 | 41* | -54 | -17 | -5 | 7 | 10
COc1cc(OC)cc(-c2sc3ccc(OC)cc3c2-c2ccc(OCCN3CCCCC3)cc2)c1 | · | -199 | 60* | · | · | 5 | -3 | 9
C[C@H](CO)N1C[C@H](C)[C@@H](CN(C)Cc2ccc(-c3ccccc3)cc2)Oc2c(NC(=O)Cc3ccccc3)cccc2C1=O | -9 | 11 | 43* | -7 | -15 | -10 | 26 | -7
O=c1[nH]c(=O)c2cc([N+](=O)[O-])cc([N+](=O)[O-])c2[nH]1 | 25 | 38 | 2 | 1 | 3 | 9 | · | ·
COc1cccc(-c2csc(NC3OC(=O)c4c3ccc(OC)c4OC)n2)c1 (centres undefined) | -25 | 15 | -19 | -6 | -13 | -5 | · | ·
SMILES | SENP6 block | SENP8 block-1 | Apaf-1 inh | UBC13 polyUb | SENP8 block-2 | SENP7 block | Apaf-1 inh conf | Rh110 interf inh | others
CCOC(=O)c1sc(Nc2nc3ccc(OC)cc3s2)cc1C | 0 | -392 | 2 | 13 | -3 | 7 | · | ·
Cc1cccc(-n2c(N)c(C(=O)NCCN3CCOCC3)c3nc4ccccc4nc32)c1 | 14 | · | 51* | -7 | 6 | 6 | 12 | 3
CCc1ccccc1OC[C@@H](O)CN[C@H]1CCCc2ccccc21 | 13 | 16 | 46* | 37 | -2 | -4 | 1 | -3
COc1cc(OC)c2c(-c3ccccc3)cc(=O)oc2c1C(CCN1CCOCC1)c1ccc2c(c1)OCO2 (centres undefined) | · | -41 | 42* | · | · | -2 | 9 | -2
CC(C)(C)OC(=O)N1CCCN(C(c2ccnc3ccccc23)c2nnnn2-c2ccc3c(c2)OCCO3)CC1 (centres undefined) | · | 3 | · | · | · | · | · | ·
COc1ccc(S(=O)(=O)N(C)C[C@H]2Oc3c(NC(=O)Cc4ccccc4)cccc3C(=O)N([C@H](C)CO)C[C@@H]2C)cc1 | -11 | 14 | 16 | -9 | -16 | -7 | · | ·
CCOC(=O)[C@]12CCC=C1N(CCC1=CCCCC1)C(=O)[C@H](CC(=O)NCc1ccc(OC)c(OC)c1)C2 | · | 6 | · | · | · | · | · | ·
Cn1c2ccccc2n2c(=O)c(=O)n(CC(=O)N3CCCc4ccccc43)nc12 | -6 | · | -13 | -4 | -12 | -2 | · | ·
CC1(C)CC(=O)c2c(-c3cccnc3)n[nH]c2C1 | -14 | 5 | 43* | 1 | -3 | -6 | 9 | 1
O=C(N/N=C/c1ccc(C(F)(F)F)cc1)c1ccc(O)cc1 | -3 | 10 | 3 | 1 | -1 | 5 | · | ·
Nc1c(C(=O)NCc2ccc(F)cc2)c2nc3ccccc3nc2n1CCCN1CCOCC1 | 78* | -250 | 59* | 19 | 80* | 57* | 24 | 9
Cc1cccc(NC(=O)NCc2ccc3c(c2)cc(C)n3C)c1 | 10 | 6 | 54* | 18 | 14 | -3 | -2 | -2
CCN1CCN(Cc2ccc(NC(=O)c3cc(NC(=O)c4ccno4)cc(OC)c3)cc2C(F)(F)F)CC1 | -4 | 13 | 15 | 27 | -5 | 3 | · | ·
CCCCNC(=O)c1nc(-c2cc3ccccc3[nH]2)oc1-c1cccc(C(F)(F)F)c1 | · | -418 | · | · | · | · | · | ·

Assay outcomes from PubChem.
